Screens: PubChem BioAssay, several laboratories
B2AR ag = agonists of human beta-2 adrenergic receptor inducing internalization | hit rate 0.43% among 340,000 | Am2.2-beta2AR cells, FAP receptor internalization, flow cytometry | response, % (concentration not given with the values) | P07550;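 active = response above a set limit, near 3 SD of response in nonfluorescent compounds, cut at about 42% in these data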
CXCR6 block = CXCR6 (human) receptor inhibition; O00574; CHO-K1 PathHunter CXCR6 beta-arrestin, luminescence; inhibition, % at 20 µM; hit rate 0.36% among 360,000; in the data active = inhibition above about 34%, passing the limit was not always enough;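 also: antagonist mode with CXCL16 agonist at 10 nM final; 0% = 10 nM CXCL16 with DMSO and 100% = unstimulated wells without agonist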
CCR6 antagonist = antagonists of human CCR6 receptor; P51684; CHO-K1 CCR6 PathHunter beta-arrestin, luminescence, CCL20-stimulated; inhibition, % at 20 µM; hit rate 0.49% among 340,000;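 active = compounds whose inhibition of the agonist-driven luminescence signal at 20 µM reaches about 50%, limit read from the data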;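 also: cells stimulated with CCL20 at 14 nM final; plate controls were DMSO with CCL20 for no effect and DMSO without agonist for full effect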
Target sequence (P51684 whole entry, looked up): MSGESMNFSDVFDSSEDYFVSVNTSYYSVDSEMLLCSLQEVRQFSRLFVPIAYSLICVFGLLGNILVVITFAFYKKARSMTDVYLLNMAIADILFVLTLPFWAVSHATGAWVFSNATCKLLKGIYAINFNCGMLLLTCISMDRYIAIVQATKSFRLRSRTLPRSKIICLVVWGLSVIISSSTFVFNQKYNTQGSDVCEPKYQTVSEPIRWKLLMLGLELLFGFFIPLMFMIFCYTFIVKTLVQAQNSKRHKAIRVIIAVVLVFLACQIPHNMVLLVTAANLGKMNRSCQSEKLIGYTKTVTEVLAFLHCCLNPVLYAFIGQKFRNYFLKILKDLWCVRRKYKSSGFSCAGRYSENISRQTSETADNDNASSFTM
APJ antag = antagonists of human APJ apelin receptor; CHO-K1 APJ beta-arrestin complementation, luminescence; inhibition, % at 20 µM; P35414; hit rate 0.32% among 330,000; AID 2521;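 active = inhibition above about 40% at 20 µM, limit read from the data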;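 also: cells challenged with 10 nM apelin-13 agonist together with compound; plate controls were apelin-13 plus DMSO wells for no effect and DMSO wells lacking apelin-13 for full effect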
APJ ag = activates the human apelin receptor APJ; activation, % at 20 µM; CHO-K1 APJ PathHunter beta-arrestin, luminescence; 0% DMSO wells, 100% apelin; hit rate 0.11% among 330,000;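 active = activation more than six SD over the plate average, tested at 20 µM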;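 also: 0% = DMSO alone and 100% = apelin-13 at 10 nM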
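Test system: CHO-K1 APJ beta-arrestin complementation cell line. Amount: cell density 1000 per well. Controls: DMSO negative, 10 nM Apelin-13 positive. Signal: luminescent beta-gal fragment complementation, chemiluminescent substrate. Read-out basis: agonist-driven arrestin binding to APJ. Timing: compound stimulation 90 min at 25 °C, detection 60 min.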
EBI2 block = EBI2 (human) antagonism; hit rate 0.81% among 360,000; EBI2 beta-arrestin recruitment, luminescence, 7a,25-OHC stimulated; inhibition, % at 5 µM; P32249; in the data active = inhibition above about 38%;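 also: enzyme fragment complementation signal reports receptor beta-arrestin coupling in cells; 0% = agonist plus DMSO wells and 100% = wells without agonist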
* hit, by the source's call; . = no result given. Rows were chosen to be rich in hits. Some 1.8% of all compounds tested hit in one or more screens of this group.

SMILES | B2AR ag | CXCR6 block | CCR6 antagonist | APJ antag | APJ ag | EBI2 block
O=C(COc1ccc(S(=O)(=O)N2CCOCC2)cc1)NC1CCCCC1 | 10 | -3 | 7 | . | . | -2
O=C(NC(Cc1ccccc1)C(=O)O)/C(=C/c1ccc(Br)cc1)NC(=O)c1ccc(Br)o1 (centres undefined) | -2 | 0 | -3 | 4 | 2 | 2
Cc1oc2c(c1C(=O)c1ccc(Cl)cc1)C(=O)C(=O)c1ccccc1-2 | 63* | 25 | 43 | . | . | -9
COCCN(Cc1ccc(C)cc1)C(=O)[C@H]1O[C@@H](n2cnc3c(N)ncnc32)[C@H](O)[C@@H]1O | . | -3 | . | . | . | -9
CC1CCN(Cc2c(C(=O)O)nnn2-c2nonc2N)CC1 | 13 | -6 | 1 | -1 | -3 | -3
O=C(c1ccccc1)c1ccc(C(=O)N2CCN(c3ccccc3O)CC2)cc1 | . | -1 | . | . | . | 1
Nn1c(SCc2cn3cc(Cl)ccc3n2)nnc1-c1ccncc1 | -10 | 2 | -11 | 4 | -2 | 6
COc1cc(/C=C/C(=O)c2cccc([N+](=O)[O-])c2)cc(OC)c1OC | 52* | -6 | 33 | 5 | 1 | 18
Cc1ccccc1N=CC=C1OC(C)(C)C(C)(C)O1 | 0 | 2 | -2 | 9 | 0 | 2
CCOC(=O)C1=C(COC(=O)c2cc(S(=O)(=O)N3CCOCC3)ccc2F)NC(=O)NC1C (centres undefined) | 20 | -15 | -11 | . | . | -12
COc1cc(/C=N/NC(=S)NC2CC3CC2C2C=CCC32)ccc1O (centres undefined) | -3 | 14 | 6 | 5 | 5 | 45*
Cc1[nH]n(C2=NCCS2)c(=O)c1N=Nc1cccc(C(F)(F)F)c1 | 7 | 53* | 58* | 38 | -7 | 16
CC1=CC(=O)C(Sc2ccc(C)cc2)=CC1=O | . | 92* | . | . | . | 35
CCNC(=O)N(C)C[C@H]1N[C@@](C)(C(=O)OC)[C@H]2C(=O)N(Cc3ccccc3)C(=O)[C@@H]12 | -4 | 2 | -7 | -1 | -4 | -11
CN(C)CCC(=O)N1C/C(=C/c2ccccc2)C(=O)/C(=C\c2ccccc2)C1 | 21 | 66* | 78* | . | . | 39
C#CCOCCOCCOCCNc1nc(N2CCN(C(=O)CCCCCCCCCCNC(=O)[C@H](CCCCN)n3cc(CCO)nn3)CC2)nc(N2CCN(C(=O)CCCCCCCCCCNC(=O)[C@@H]([C@H](C)O)n3cc(C)nn3)CC2)n1 | 87* | 2 | 1 | 20 | -4 | 0
Clc1ccc(-c2cn3c(n2)-c2ccccc2C3)cc1Cl | -5 | 0 | 6 | -9 | -3 | 57*
CCOc1cc(C(=O)CSc2nnc(CNc3ccc(Cl)cc3)o2)ccc1NC(=O)CC | -15 | -8 | 5 | 4 | 2 | 56*
Cc1ccc(C(=O)NC(=S)Nc2cccc3nsnc23)cc1 | -2 | 12 | 45 | 9 | -3 | 2
CC(=O)N1CCn2c3c(c(=O)c4cc(C)ccc42)CCC31 (centres undefined) | -3 | 12 | 27 | 40* | -11 | 7
COc1ccc(OC2C(=O)N(Cc3ccc(F)cc3)C2c2cc(OC)c(OC)c(OC)c2)cc1 (centres undefined) | -12 | 2 | -7 | 16 | -3 | 2
C/C(N=Nc1nc2ccccc2s1)=N\Nc1ccccc1O | 4 | 50* | 65* | 36 | -10 | 18
Cc1cccc(OCCN2C(=O)C(=O)c3cc(C)ccc32)c1 | 16 | 18 | 38 | 20 | -6 | 0
CC(=O)Nc1ccc(NC2=C/C(=N/S(=O)(=O)c3cccs3)c3ccccc3C2=O)cc1 | 31 | 13 | 29 | -89 | 5 | 16
Cc1ccc(C(=O)NC(=S)Nc2cccc3c(C)cc(C)nc23)cc1 | 0 | 20 | 51* | 1 | -1 | 34
Cc1c(NC=C(C#N)C#N)c(=O)n(-c2ccccc2)n1C | -4 | 0 | -2 | -8 | 1 | -5
CCCCC(=O)Nc1nnc(CCc2ccccc2)s1 | -8 | 12 | 6 | -12 | 2 | -1
CC1(C)CCCN(C(=O)c2ccc3c(c2NCCO)C(=O)c2ccccc2C3=O)C1 | -7 | 0 | 22 | -12 | -1 | 38*
Oc1c(Cl)cc(CN2CCCCC2)c2cccnc12 | 10 | 49* | . | 25 | -8 | 5
